Measurements as given in article PMC10543179 (iScience, 2023).
Where “and” joins values, the source holds several entries; their conditions need not be identical. Equal entries are not always repeated. Where two headings read alike, the source gives them in different places. Marks after values point to notes of the source that are not given here.

Columns and labels:
MCF10A = experiment: MTT cell viability assay; type: cell-based, Human; conditions: 24 h; for IC25 MCF10A / IC75 MCF10A: mean ± SD; for IC50: Homo sapiens, MCF-10A, read-out: IC50 MCF10A
Procedure, shortened: (§1)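 Cells were seeded at 10^4/well and left overnight, then exposed 24 h to 0.8–100 µmol/L test compound, with DMSO as control. MTT (5 mg/mL) was added for 2 h at 37 °C; formazan was dissolved in DMSO and read at 570 nm. IC25/50/75 came from viability curves, triplicate wells, ≥3 independent experiments, mean ± SD. Media: HeLa and CAL27 DMEM/10% FBS; MCF7 DMEM/F12/10% FBS plus insulin; MCF10A DMEM/F12/5% horse serum plus insulin.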

[1] = 13C NMR lactate transport assay; type: biochemical; conditions: 1% mol carrier to lipid, 50 mM NaCl, 0.5 mM MnCl2
Procedure, shortened: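 POPC vesicles loaded with 13C-carboxyl-labelled sodium L-lactate (200 mM NaLac, 20 mM NaH2PO4, pH 7.2), then dialysed against 150 mM Na2SO4, 20 mM NaH2PO4, pH 7.2 to remove unencapsulated lactate. 13C NMR spectra were taken after the NaCl pulse with the test compound, then after MnCl2, which affects only extravesicular lactate signals.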

[2] = test system: HeLa, MCF7, CAL27 and MCF10A cell lines; experiment: MTT cell viability assay, summary among cell lines; type: cell-based; conditions: Homo sapiens, 24 h, read-out: IC50 values among different cell lines
Procedure, shortened: as §1

CAL27 = experiment: MTT cell viability assay; type: cell-based, Human; conditions: for IC25 CAL27 / IC75 CAL27: 24 h, mean ± SD; for IC50: Homo sapiens, CAL-27, 24 h, read-out: IC50 CAL27
Procedure, shortened: as §1

HeLa cells [3] = experiment: Lactate transport experiments; type: cell-based, Human; conditions: for Extra- and intracellular lactate levels in the presence of Syro compared with Syro alone: 3.9 μM compound, Syro 10 μM 1 h pre-treatment, 60 and 120 min
Procedure, shortened: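 HeLa cells were seeded at 10^5 cells/mL and left overnight, then treated 60 and 120 min; test compounds were at 3.9 µM, with DMSO as control. Medium was kept for extracellular lactate. Cells were washed, permeabilised 5 min with 0.2 M HCl in PBS, and neutralised with 1 M Tris base. Extracts were mixed 1:1 with Lactate-Glo reagent, and luminescence was read after 1 h against a standard curve. Values were normalised to BCA protein after 2% SDS lysis.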

MCF7 = experiment: MTT cell viability assay; type: cell-based, Human; conditions: for IC25 MCF7 / IC75 MCF7: 24 h, mean ± SD; for IC50: Homo sapiens, MCF7, 24 h, read-out: IC50 MCF7
Procedure, shortened: as §1

HeLa = experiment: MTT cell viability assay; type: cell-based, Human; conditions: 24 h; for IC25 HeLa / IC75 HeLa: mean ± SD; for IC50: Homo sapiens, HeLa, read-out: IC50 HeLa
Procedure, shortened: as §1

[4] = ISE chloride efflux assay, Cl−/NO3− exchange; type: biochemical; conditions: read-out: EC50 Cl^−/NO3^−; chloride efflux at 300 s, 0.5 mM POPC, pH 7.2
Procedure, shortened: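 POPC vesicles (200 nm) held 489 mM NaCl, 5 mM NaH2PO4, pH 7.2, and were dialysed into and dispersed in 489 mM NaNO3, 5 mM NaH2PO4, pH 7.2; final lipid 0.5 mM. Test compound in DMSO was added at t = 0, with DMSO as blank. Chloride release was followed by chloride-selective electrode for 300 s, then Triton-X lysis set 100% release. EC50 and Hill coefficient were derived.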

[5] = Solubility in DMSO-d6 when preparing NMR solutions; type: physicochemical; conditions: DMSO-d6, 25 °C, organic solvent or mixture
HeLa cells [6] = experiment: Combination therapy of 1 and CisPt; type: cell-based, Human
[7] = read-out: EC50 Cl^−/HCO3^−; chloride efflux at 300 s, POPC vesicles; cited from earlier work
[8] = deprotonated form, calculated; cited from earlier work
[9] = read-out: EC50 Cl^−/NO3^−; chloride efflux at 300 s, POPC vesicles; cited from earlier work

Row | SMILES | IC25 MCF10A (MCF10A) [µM] | IC75 MCF10A (MCF10A) [µM] | IC50 (MCF10A) [µM] | IC50 [2] [µM] | IC25 CAL27 (CAL27) [µM] | IC75 CAL27 (CAL27) [µM] | IC50 (CAL27) [µM] | IC25 MCF7 (MCF7) [µM] | IC75 MCF7 (MCF7) [µM] | IC50 (MCF7) [µM] | IC25 HeLa (HeLa) [µM] | IC75 HeLa (HeLa) | IC50 (HeLa) [µM] | EC50 [4] [µM] | further results
1 | COc1cc(-c2cn(CCO)nn2)[nH]c1/C=N/CCO.Cl [Compound 4, (E)-2-hydroxy-N-((5-(1-(2-hydroxyethyl)-1H-1,2,3-triazol-4-yl)-3-methoxy-1H-pyrrol-2-yl)methylene)ethan-1-aminium chloride] | 98.64 ± 0.94 | >100 | > 100 | > 82 | 60.97 ± 5.40 | >100 | 82.1 ± 2.88 | >100 | >100 | > 100 | >100 | >100 µM | > 100 |  | Lactate efflux from vesicles seen by 13C NMR after NaCl pulse and MnCl2 [1]: no changes; Extra- and intracellular lactate levels in the presence of Syro compared with Syro alone (HeLa cells [3]): no significant differences
2 | COc1cc(-c2cn(-c3ccc(C(C)(C)C)cc3)nn2)[nH]c1/C=N/CCO.Cl [Compound 3, (E)-N-((5-(1-(4-(tert-butyl)phenyl)-1H-1,2,3-triazol-4-yl)-3-methoxy-1H-pyrrol-2-yl)methylene)-2-hydroxyethan-1-aminium chloride] | 18.11 ± 3.23 | 35.95 ± 4.27 | 25.4 ± 1.61 | 4.6 to 25.4 | 14.62 ± 3.20 | 20.88 ± 4.45 | 17.4 ± 3.31 | 7.22 ± 0.85 | 34.69 ± 3.11 | 15.8 ± 1.14 | 11.98 ± 0.40 | 15.29 ± 1.87 µM | 13.5 ± 1.05 | 8.34 ± 0.431 | 
3 | CCOC(=O)Oc1c(OC)cc(C(=O)O[C@@H]2C[C@@H]3CN4CCc5c([nH]c6cc(OC)ccc56)[C@H]4C[C@@H]3[C@H](C(=O)OC)[C@H]2OC)cc1OC [Syro, Syrosingopine, reference compound] |  |  |  |  |  |  |  |  |  |  |  |  |  |  | Intracellular lactate levels compared to DMSO (HeLa cells [3]; Syro alone 10 μM, 60 and 120 min (p < 0.0001)): significantly higher than DMSO
4 | COc1cc(-c2cn(-c3ccc(C(C)(C)C)cc3)nn2)[nH]c1/C=N/C12CC3CC(CC(C3)C1)C2.Cl [Compound 1, N-((E)-(5-(1-(4-(tert-butyl)phenyl)-1H-1,2,3-triazol-4-yl)-3-methoxy-1H-pyrrol-2-yl)methylene)adamantan-1-aminium chloride] | 5.36 ± 1.09 | 11.22 ± 3.94 | 7.66 ± 1.86 | 3.3 to 7.7 | 2.68 ± 0.18 | 4.00 ± 0.50 | 3.27 ± 0.27 | 4.00 ± 1.22 | 7.91 ± 1.42 | 5.58 ± 1.17 | 2.85 ± 0.16 | 3.9 µM and 3.95 ± 0.26 µM | 3.36 ± 0.19 | 0.0037 ± 0.0004 | Lactate efflux from vesicles seen by 13C NMR after NaCl pulse and MnCl2 [1]: facilitates lactate efflux; solubility [5]: < 50 mM; Effect of combination therapy with CisPt on cell viability (HeLa cells [6]; 1 at IC10, IC25, IC50, IC75 for 24 h, then CisPt 24 h, all doses of 1): higher compared with respective monotherapy of CisPt; Type of interaction with CisPt (Combination Index) (HeLa cells [6]; higher doses of both 1 and CisPt): moderate synergic effect; Type of interaction with CisPt (Combination Index) (HeLa cells [6]; majority of the dose combinations tested): additive effect
5 | COc1cc(-c2cn(CCO)nn2)[nH]c1/C=N/C12CC3CC(CC(C3)C1)C2.Cl [Compound 5, N-((E)-(5-(1-(2-Hydroxyethyl)-1H-1,2,3-triazol-4-yl)-3-methoxy-1H-pyrrol-2-yl)methylene)adamantan-1-aminium chloride] | 94.92 ± 5.23 | >100 | > 100 | > 82 | 86.88 ± 6.79 | >100 | 96 ± 4.79 | >100 | >100 | > 100 | 78.14 ± 3.00 | 93.73 ± 3.71 µM | 85.6 ± 2.94 |  | Extra- and intracellular lactate levels in the presence of Syro compared with Syro alone (HeLa cells [3]): no significant differences
6 | COc1cc(-c2cn(-c3ccc(C(C)(C)C)cc3)nn2)[nH]c1/C=N/C1CCCC1.Cl [Compound 2, (E)-N-((5-(1-(4-(tert-butyl)phenyl)-1H-1,2,3-triazol-4-yl)-3-methoxy-1H-pyrrol-2-yl)methylene)cyclopentanaminium chloride] | 13.62 ± 1.64 | 25.65 ± 3.97 | 18.7 ± 2.55 | 4.6 to 25.4 | 9.25 ± 2.26 | 12.35 ± 2.40 | 10.6 ± 2.06 | 4.04 ± 1.37 | 20.49 ± 3.88 | 9.06 ± 2.35 | 11.34 ± 0.38 | 13.77 ± 1.88 µM | 12.5 ± 0.98 | 0.016 ± 0.001 | 
7 | COc1cc(-c2cn(-c3ccc(Cl)cc3)nn2)[nH]c1/C=N/C1CCCCC1.Cl [Compound 6, (E)-N-((5-(1-(4-Chlorophenyl)-1H-1,2,3-triazol-4-yl)-3-methoxy-1H-pyrrol-2-yl)methylene)cyclohexanaminium chloride] | 3.49 ± 0.22 | 6.12 ± 1.56 | 4.61 ± 0.15 | 4.6 to 25.4 | 6.58 ± 2.98 | 8.44 ± 2.59 | 7.41 ± 2.77 | 9.05 ± 1.13 | 14.53 ± 1.23 | 11.5 ± 1.19 | 6.09 ± 0.09 | 6.54 ± 0.02 µM | 6.31 ± 0.06 |  | EC50 [7]: 0.13 ± 0.007 µM; LogP [8]: 4.22 ^c; EC50 [9]: 0.0326 ± 0.0008 µM
